# Reference: article PMC12423902 (ACS Omega, 2025)
# Read-outs that look alike come from different tables or passages of the source.
# Legend:
# FASN [1] = biological target: T1, FASN (Gallus gallus, UniProt P12276); test: FASN overall reaction inhibition; type: biochemical, chicken
# In short: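 Overall reaction of purified chicken liver FASN at 37 °C, read as initial rate of NADPH absorbance loss at 340 nm. The test compound was added before the last substrate, which started the reaction; DMSO was below 0.5% (v/v). Relative activity was Ai/A0 × 100%. IC50 came from a plot of relative activity versus concentration. Single-point data at 10.0 μM are mean ± SD, n = 3 independent experiments.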
# FASN [2] = biological target: T1, FASN; conditions: read-out: IC50, FASN inhibition; literature value; ref number not given; cited from earlier work
# [3] = biological target: FASN KR domain (β-ketoacyl reduction) (Gallus gallus, UniProt P12276); test: β-ketoacyl reduction partial reaction of FASN; type: biochemical, chicken; conditions: 10.0 μM phloretin
# Sequence of FASN KR domain (β-ketoacyl reduction) (P12276 2-2512 limits assumed): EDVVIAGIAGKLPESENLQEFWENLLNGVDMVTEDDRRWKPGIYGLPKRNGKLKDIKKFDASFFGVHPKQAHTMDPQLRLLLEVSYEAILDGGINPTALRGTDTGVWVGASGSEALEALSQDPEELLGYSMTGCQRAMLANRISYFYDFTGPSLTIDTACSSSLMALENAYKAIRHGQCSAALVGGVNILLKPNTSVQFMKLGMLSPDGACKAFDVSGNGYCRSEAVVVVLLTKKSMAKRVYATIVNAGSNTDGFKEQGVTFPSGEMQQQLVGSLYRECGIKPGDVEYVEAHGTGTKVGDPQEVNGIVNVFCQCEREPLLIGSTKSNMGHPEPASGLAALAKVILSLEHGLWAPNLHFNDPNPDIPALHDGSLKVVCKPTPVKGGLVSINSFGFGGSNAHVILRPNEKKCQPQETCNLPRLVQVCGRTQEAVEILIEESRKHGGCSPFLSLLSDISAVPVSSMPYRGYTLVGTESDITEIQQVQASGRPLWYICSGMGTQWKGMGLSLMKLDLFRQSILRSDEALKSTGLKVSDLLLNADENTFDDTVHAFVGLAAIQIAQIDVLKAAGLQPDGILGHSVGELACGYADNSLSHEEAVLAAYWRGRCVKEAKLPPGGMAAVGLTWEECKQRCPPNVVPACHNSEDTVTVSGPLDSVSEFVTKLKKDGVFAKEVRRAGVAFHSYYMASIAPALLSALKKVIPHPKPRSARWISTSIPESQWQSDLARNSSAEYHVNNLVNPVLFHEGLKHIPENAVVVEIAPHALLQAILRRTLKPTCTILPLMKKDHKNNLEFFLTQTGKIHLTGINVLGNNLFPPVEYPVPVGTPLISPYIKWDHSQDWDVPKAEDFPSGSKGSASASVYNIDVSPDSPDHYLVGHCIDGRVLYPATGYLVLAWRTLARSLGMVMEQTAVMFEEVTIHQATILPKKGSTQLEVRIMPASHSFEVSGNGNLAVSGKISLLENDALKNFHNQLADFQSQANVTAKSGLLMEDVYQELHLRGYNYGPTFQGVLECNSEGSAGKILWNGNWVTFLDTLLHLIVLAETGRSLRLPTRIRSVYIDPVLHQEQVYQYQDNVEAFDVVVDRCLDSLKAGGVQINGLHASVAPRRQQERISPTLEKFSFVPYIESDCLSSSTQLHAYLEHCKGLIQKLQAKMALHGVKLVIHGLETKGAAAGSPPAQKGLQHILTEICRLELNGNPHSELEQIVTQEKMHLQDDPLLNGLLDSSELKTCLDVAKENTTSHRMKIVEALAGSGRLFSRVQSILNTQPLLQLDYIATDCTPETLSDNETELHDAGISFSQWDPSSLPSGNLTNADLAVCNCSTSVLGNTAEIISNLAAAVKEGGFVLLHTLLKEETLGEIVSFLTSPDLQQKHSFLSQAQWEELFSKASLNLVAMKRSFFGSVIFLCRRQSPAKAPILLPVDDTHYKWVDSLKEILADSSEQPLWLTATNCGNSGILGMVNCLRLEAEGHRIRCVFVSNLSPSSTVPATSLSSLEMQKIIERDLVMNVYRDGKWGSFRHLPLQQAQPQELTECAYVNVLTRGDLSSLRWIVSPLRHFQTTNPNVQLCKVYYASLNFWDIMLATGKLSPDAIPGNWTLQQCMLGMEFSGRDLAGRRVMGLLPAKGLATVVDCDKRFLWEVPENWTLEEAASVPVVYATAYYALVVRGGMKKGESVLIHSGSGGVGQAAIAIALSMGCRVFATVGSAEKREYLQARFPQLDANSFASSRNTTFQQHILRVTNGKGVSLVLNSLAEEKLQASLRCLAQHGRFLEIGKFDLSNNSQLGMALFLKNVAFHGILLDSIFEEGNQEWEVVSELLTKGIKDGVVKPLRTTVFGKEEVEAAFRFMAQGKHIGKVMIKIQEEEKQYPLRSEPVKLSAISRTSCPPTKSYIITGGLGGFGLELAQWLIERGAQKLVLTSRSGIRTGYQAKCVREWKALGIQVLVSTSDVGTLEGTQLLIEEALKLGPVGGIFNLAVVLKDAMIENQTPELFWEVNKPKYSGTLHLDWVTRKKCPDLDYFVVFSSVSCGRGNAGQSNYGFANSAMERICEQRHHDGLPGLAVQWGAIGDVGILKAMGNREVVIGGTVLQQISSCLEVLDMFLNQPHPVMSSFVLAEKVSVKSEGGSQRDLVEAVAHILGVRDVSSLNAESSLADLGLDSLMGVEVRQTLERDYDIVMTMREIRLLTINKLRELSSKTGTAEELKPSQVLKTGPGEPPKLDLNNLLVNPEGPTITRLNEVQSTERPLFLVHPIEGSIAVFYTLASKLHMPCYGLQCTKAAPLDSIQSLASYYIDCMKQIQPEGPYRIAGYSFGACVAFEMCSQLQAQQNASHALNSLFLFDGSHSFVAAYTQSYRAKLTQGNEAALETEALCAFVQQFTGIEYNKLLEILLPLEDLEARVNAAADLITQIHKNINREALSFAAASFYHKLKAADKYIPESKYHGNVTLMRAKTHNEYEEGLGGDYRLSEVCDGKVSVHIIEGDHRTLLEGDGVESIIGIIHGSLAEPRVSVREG
# In short: (§1)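 Chicken liver FASN was purified by two-step ammonium sulfate precipitation, DEAE-cellulose and Blue-Sepharose chromatography, and stored at −70 °C. Partial reactions (β-ketoacyl reduction, enoyl reduction, AcAc-CoA reduction) were run at 37 °C after 10 min equilibration. The test compound was at 10.0 μM, with DMSO below 0.5% (v/v). Initial velocity came from the NADPH decrease at 340 nm. Relative activity was Ai/A0 × 100%, given as mean ± SD of three independent experiments.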
# [4] = biological target: FASN ER domain (enoyl reduction) (Gallus gallus, UniProt P12276); test: enoyl reduction partial reaction of FASN; type: biochemical, chicken; conditions: 10.0 μM phloretin
# Sequence of FASN ER domain (enoyl reduction) (P12276 2-2512 limits assumed): as above
# In short: as §1
# [5] = biological target: FASN (MAT, KR, DH, ER domains and ACP; AcAc-CoA reaction) (Gallus gallus, UniProt P12276); test: AcAc-CoA reduction reaction of FASN; type: biochemical, chicken; conditions: 10.0 μM phloretin
# In short: as §1
# FASN [6] = biological target: T1, FASN; test: time-dependent; type: biochemical, chicken
# In short: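 FASN was incubated at 25 °C with various test compound concentrations. Aliquots taken at set intervals were assayed for residual overall activity. kobs came from ln(At/A0) = −kobs·t. For substrate protection, Ac-CoA, Mal-CoA or NADPH (10 μM each) was present during inactivation, compared with no substrate. In a separate series, FASN (0.60 μM) was preincubated with 6.6 μM test compound plus rising Ac-CoA, and 1/kobs was plotted against Ac-CoA.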
# FASN KR domain = FASN KR domain (Gallus gallus, UniProt P12276); test: time-dependent inhibition of the KR domain; type: biochemical, chicken
# Sequence of FASN KR domain (P12276 2-2512 limits assumed): as above
# FASN [7] = biological target: T1, FASN; test: enzyme kinetics study; type: biochemical, chicken; conditions: for Ki: Inhibition constant K is
# In short: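 Purified chicken FASN, overall reaction at 340 nm (NADPH). One substrate was varied with the others fixed. Ac-CoA varied with Mal-CoA 10 μM and NADPH 35 μM, test compound 0–5.86 μM. Mal-CoA varied with Ac-CoA 3 μM and NADPH 35 μM, test compound 0–6.88 μM. NADPH varied with Ac-CoA 3 μM and Mal-CoA 10 μM, test compound 0–9.12 μM. Lineweaver–Burk plots; Kis/Kii from secondary plots; points are means of 2–5 experiments.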
# MDA-MB-231 = test: cell viability assay; type: cell-based; conditions: Homo sapiens, MDA-MB-231, 24 h, read-out: IC50, cell viability
# In short: (§2)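 Cells were grown in DMEM with 10% FBS at 37 °C and 5% CO2. They were seeded at 1 × 10^6 cells/mL and allowed to attach overnight before treatment. Medium was then replaced with drug-free medium containing CCK-8 reagent, incubated 1 h at 37 °C, and read at 450 nm. Six replicates were run on three separate occasions.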
# MCF-7 = test: cell viability assay; type: cell-based; conditions: Homo sapiens, MCF7, 24 h, read-out: IC50, cell viability
# In short: as §2
# [8] = tested on: FASN expression in MDA-MB-231 and MCF-7 cells; test: Western blot analysis of FASN expression in breast cancer cells; type: cell-based, human; conditions: 60–90 μM, 24 h, both cell lines
# In short: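 Cells in DMEM/10% FBS were treated 24 h with test compound, washed with PBS, lysed in RIPA and sonicated. Protein was measured by BCA, and 20 μg per lane was run on 8% SDS-PAGE and transferred to PVDF. Membranes were blocked in 5% milk, probed overnight at 4 °C with rabbit monoclonal anti-FASN and anti-β-actin, then an HRP anti-rabbit secondary. Detection was by ECL, with densitometry normalized to β-actin; mean ± SD, n = 3.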
# [9] = biological target: intracellular FASN in breast cancer cells (MDA-MB-231, MCF-7) (Homo sapiens, UniProt P49327); test: intracellular FASN activity assay; type: cell-based
# Sequence of intracellular FASN in breast cancer cells (MDA-MB-231, MCF-7) (P49327 whole entry): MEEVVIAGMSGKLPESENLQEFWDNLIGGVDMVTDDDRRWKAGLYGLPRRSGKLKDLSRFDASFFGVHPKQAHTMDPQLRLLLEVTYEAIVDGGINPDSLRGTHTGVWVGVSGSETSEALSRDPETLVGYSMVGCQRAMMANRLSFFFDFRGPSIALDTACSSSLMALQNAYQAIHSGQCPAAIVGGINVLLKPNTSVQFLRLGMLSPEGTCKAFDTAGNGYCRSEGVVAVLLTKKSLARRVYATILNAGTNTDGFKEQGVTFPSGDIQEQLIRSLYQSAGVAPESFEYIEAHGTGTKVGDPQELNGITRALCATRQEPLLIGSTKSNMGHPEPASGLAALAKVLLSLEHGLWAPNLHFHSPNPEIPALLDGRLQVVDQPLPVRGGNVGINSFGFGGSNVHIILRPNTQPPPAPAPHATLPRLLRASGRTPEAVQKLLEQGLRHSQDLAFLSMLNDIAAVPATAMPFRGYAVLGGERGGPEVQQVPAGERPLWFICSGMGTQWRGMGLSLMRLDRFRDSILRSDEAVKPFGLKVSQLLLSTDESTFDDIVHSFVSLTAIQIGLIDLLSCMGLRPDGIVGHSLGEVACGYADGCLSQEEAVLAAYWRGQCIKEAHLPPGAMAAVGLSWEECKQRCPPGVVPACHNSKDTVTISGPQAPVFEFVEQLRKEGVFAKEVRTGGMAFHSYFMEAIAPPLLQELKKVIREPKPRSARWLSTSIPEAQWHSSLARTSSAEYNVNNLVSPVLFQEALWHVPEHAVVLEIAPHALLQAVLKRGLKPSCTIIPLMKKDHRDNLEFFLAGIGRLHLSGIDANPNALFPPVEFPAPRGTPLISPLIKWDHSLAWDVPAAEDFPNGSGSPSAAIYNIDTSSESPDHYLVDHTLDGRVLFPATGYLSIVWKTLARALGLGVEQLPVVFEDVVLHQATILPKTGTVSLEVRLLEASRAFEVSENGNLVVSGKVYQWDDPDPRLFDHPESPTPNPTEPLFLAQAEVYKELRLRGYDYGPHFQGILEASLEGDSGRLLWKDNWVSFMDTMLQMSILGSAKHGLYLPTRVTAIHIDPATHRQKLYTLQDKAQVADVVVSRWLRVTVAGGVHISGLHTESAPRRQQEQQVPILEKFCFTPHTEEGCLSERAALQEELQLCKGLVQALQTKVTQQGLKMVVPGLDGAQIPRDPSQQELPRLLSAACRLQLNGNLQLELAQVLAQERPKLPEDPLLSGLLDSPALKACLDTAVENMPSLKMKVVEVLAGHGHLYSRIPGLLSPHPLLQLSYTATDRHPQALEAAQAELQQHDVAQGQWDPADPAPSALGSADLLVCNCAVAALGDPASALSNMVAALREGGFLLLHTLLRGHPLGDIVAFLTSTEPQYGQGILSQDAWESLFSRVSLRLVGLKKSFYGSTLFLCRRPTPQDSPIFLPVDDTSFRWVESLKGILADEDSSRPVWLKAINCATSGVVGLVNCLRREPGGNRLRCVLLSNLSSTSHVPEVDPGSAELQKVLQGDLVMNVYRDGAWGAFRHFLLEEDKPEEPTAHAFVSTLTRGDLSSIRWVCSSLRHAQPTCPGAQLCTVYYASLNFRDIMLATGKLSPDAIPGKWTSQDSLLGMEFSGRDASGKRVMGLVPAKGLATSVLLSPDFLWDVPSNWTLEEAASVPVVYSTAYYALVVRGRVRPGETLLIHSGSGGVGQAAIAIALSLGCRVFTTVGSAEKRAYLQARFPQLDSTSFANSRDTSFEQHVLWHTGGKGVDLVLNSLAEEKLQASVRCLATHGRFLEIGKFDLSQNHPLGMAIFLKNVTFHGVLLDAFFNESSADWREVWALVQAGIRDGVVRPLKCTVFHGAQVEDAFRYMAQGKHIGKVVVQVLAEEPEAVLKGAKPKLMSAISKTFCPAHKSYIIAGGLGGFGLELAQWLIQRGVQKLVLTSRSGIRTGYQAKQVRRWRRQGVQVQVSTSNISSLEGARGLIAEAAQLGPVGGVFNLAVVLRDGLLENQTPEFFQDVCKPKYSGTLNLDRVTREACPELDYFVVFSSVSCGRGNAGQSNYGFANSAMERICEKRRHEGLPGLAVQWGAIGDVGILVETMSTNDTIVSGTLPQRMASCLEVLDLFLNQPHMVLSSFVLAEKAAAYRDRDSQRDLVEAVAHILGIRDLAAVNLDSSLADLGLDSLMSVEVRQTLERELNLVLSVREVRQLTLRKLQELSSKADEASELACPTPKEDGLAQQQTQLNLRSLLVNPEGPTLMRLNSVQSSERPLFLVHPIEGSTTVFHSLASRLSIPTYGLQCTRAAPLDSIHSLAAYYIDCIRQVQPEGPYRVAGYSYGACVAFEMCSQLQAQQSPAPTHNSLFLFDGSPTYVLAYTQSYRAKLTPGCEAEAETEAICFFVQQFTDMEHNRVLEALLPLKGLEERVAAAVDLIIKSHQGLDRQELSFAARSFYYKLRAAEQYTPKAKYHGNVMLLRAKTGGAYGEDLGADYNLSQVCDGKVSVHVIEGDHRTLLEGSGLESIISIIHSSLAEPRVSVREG
# In short: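 After 24 h exposure, cells were trypsinized, washed three times and resuspended in cold PBS. They were sonicated at 4 °C and spun at 12,000 g for 15 min at 4 °C. Supernatant was assayed in 25 mM K-phosphate (pH 7.0) with 0.25 mM EDTA, 0.25 mM DTT, 30 μM Ac-CoA and 350 μM NADPH. Background A340 was read for 60 s, then Mal-CoA was added and FAS-dependent NADPH oxidation read for 60 s more. Mean ± SD, n = 3; ANOVA with Tukey.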
# [10] = tested on: intracellular TG content in breast cancer cells (MDA-MB-231, MCF-7); test: triglyceride; type: cell-based, human; conditions: 24 h, p < 0.001
# [11] = ref number not given, cited from earlier work
# T1 sequence (P12276 2-2512 limits assumed): as the sequence (P12276 2-2512 limits assumed) above
compound,measurement,setting,value
"O=C(O[C@@H]1Cc2c(O)cc(O)cc2O[C@@H]1c1cc(O)c(O)c(O)c1)c1cc(O)c(O)c(O)c1 [EGCG, epigallocatechin gallate, reference compound]",IC50,"FASN [1]; read-out: IC50, FASN overall reaction activity, chicken liver FASN, 37 °C",50.5 ± 0.75 µM
same,IC50,FASN [2],52 µM
C/C=C/C/C=C/CCC(=O)[C@H]1O[C@H]1C(N)=O [cerulenin],IC50,FASN [2],89 µM
"O=C(CCc1ccc(O)cc1)c1c(O)cc(O)cc1O [phloretin, β-(4-hydroxyphenyl)-2,4,6-trihydroxypropiophenone]",IC50,FASN [1],4.9 ± 0.66 µM
same,inhibition at 10 µM,FASN [1]; read-out: inhibition of overall FASN activity,81%
same,β-ketoacyl reduction activity suppressed,[3],3.5%
same,enoyl reduction activity suppressed,[4],4.8%
same,AcAc-CoA reaction activity remained,[5],91.2%
same,decrease of k obs by preincubation with Mal-CoA or NADPH,FASN [6]; Mal-CoA (10 μM) or NADPH (10 μM) vs no substrate,5–10%
same,"k obs, FASN inactivation without any substrate","FASN [6]; control, same conditions without substrate",0.070 min^–1
same,"k obs, overall reaction activity of FASN","FASN [6]; phloretin 2 mg/mL, incubated at 25 °C",0.0264 min^–1
same,"k obs, FASN inactivation with Ac-CoA",FASN [6]; with Ac-CoA (10 μM),0.025 min^–1
same,"k obs, FASN inactivation with Mal-CoA",FASN [6]; with Mal-CoA (10 μM),0.067 min^–1
same,"k obs, FASN inactivation with NADPH",FASN [6]; with NADPH (10 μM),0.064 min^–1
same,time-dependent inhibition of KR domain,FASN KR domain,no time-dependent inhibition was observed
same,Ki,FASN [7]; substrate Ac-CoA,3.46 µM
same,Ki,FASN [7]; substrate Mal-CoA,5.69 µM
same,Inhibitory manner,"FASN [7]; substrate Ac-CoA varied, Mal-CoA 10 μM, NADPH 35 μM",Competitive
same,Inhibitory manner,"FASN [7]; substrate Mal-CoA varied, Ac-CoA 3 μM, NADPH 35 μM",Mixed competitive and noncompetitive
same,Inhibition constant K ii,"FASN [7]; substrate Mal-CoA, enzyme–substrate complex",9.41 µM
same,Inhibition constant K ii,FASN [7]; substrate NADPH,1.80 µM
same,Inhibitory manner,"FASN [7]; substrate NADPH varied, Ac-CoA 3 μM, Mal-CoA 10 μM",Uncompetitive
same,IC50,MDA-MB-231,81.4 µM
same,IC50,MCF-7,101 µM
same,FASN protein content,[8],significantly decreased
same,lowest concentration with significant inhibition of intracellular FASN activity,"[9]; p < 0.01, 24 h, breast cancer cells",30 µM
same,inhibition at 90 µM,[9]; read-out: maximal inhibition of intracellular FASN enzymatic activity,> 50%
same,cellular TG levels,[10],marked concentration-dependent reduction
same,time of Cmax postdose,"[11]; Sprague–Dawley rats, single 100 mg/kg dose",15 min
same,Cmax,[11]; oral doses of 200 and 300 mg/kg,< 10 µM
same,oral bioavailability,"[11]; rats, oral and intravenous routes",8.676%
